From ChEMBL document CHEMBL1125330, “N-substituted pyrazino[2,3-c][1,2,6]thiadiazine 2,2-dioxides. A new class of diuretics” (J Med Chem, 1992)

Key:
[1] = test system: Rattus norvegicus; assay: Dose required to produce an excretion of 2 mequiv of Na+/kg bw/6h vs control groups; type: functional
Summary of the method: (§1)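 Male Sprague-Dawley rats (HC/CFY, 175-200 g), fasted and water-deprived 18 h before and during the test. Compound dosed by gavage in 1% carboxymethyl cellulose/0.1% Tween 80, then water load 2.5 mL/100 g bw po. Urine collected 6 h in metabolic cages; Na+ by flame photometry. Effective doses vs vehicle controls derived by linear regression of dose-response data.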

[2] = test system: Rattus norvegicus; assay: Mean sodium excretion in rats when compound administered at 160 mg/kg po and vehicle dosed at 631.76 umol/kg; type: ADME, organism-based; set-up: dose 160 mg/kg, route oral; conditions: in vivo
Summary of the method: (§2)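 Male Sprague-Dawley rats (HC/CFY, 175-200 g) fasted and water-deprived 18 h before and during the test. Dosed by gavage at 2.5-160 mg/kg in 1% carboxymethyl cellulose/0.1% Tween 80, 0.5 mL/100 g bw. Immediately hydrated with water (2.5 mL/100 g bw, po). Urine collected 6 h in metabolic cages; Na+ and K+ by flame photometry; mean mequiv/6 h/kg bw; nonpaired Student t-test.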

[3] = test system: Rattus norvegicus; assay: Volume of urine 2 hr after the compound was administered 125 mg/kg po in rat; type: ADME, organism-based; set-up: dose 125 mg/kg, route oral; conditions: in vivo
Summary of the method: (§3)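 Onset/duration protocol: male Sprague-Dawley rats (HC/CFY, 175-200 g), food and water withdrawn for 18 h before and during the test. Single gavage dose in 1% carboxymethyl cellulose/0.1% Tween 80 (0.5 mL/100 g bw), then distilled water load (2.5 mL/100 g bw po). Two rats per metabolic cage, six pairs per group. Urine collected at 0-1, 1-2, 2-3, 3-4 and 4-6 h; Na+ by flame photometry. Vehicle controls; nonpaired Student t-test.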

[4] = test system: Rattus norvegicus; assay: Mean Chlorine excretion in rats when compound administered at 160 mg/kg po and vehicle dosed at 631.76 umol/kg; type: ADME, organism-based; set-up: dose 160 mg/kg, route oral; conditions: in vivo
Summary of the method: (§4)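 Male Sprague-Dawley rats (HC/CFY, 175-200 g), no food or water for 18 h before and during the test. Single gavage dose (2.5-160 mg/kg; vehicle 1% carboxymethyl cellulose/0.1% Tween 80, 0.5 mL/100 g bw), then distilled water 2.5 mL/100 g bw po. Individual metabolic cages, 6 h urine. K+ by flame photometry, Cl- colorimetric, as mequiv/6 h/kg bw; unpaired Student t-test vs control.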

[5] = species on record: Rattus norvegicus; assay: Dose required to produce increase in 50 % in urine production vs control groups; type: functional; summary of the method: as §1
[6] = test system: Rattus norvegicus; assay: Mean potassium excretion in rats when compound administered at 20 mg/kg po and vehicle dosed at 78.97 umol/kg; type: ADME, organism-based; set-up: dose 20 mg/kg, route oral; conditions: in vivo; summary of the method: as §4
[7] = test system: Rattus norvegicus; assay: Mean Chlorine excretion in rats when compound administered at 5 mg/kg po and vehicle dosed at 19.74 umol/kg; type: ADME, organism-based; set-up: dose 5 mg/kg, route oral; conditions: in vivo; summary of the method: as §4
[8] = test system: Rattus norvegicus; assay: Mean sodium excretion in rats when compound administered at 0 mg/kg po and vehicle dosed at 0 umol/kg; type: ADME, organism-based; set-up: dose 0 mg/kg, route oral; conditions: in vivo; summary of the method: as §2
[9] = test system: Rattus norvegicus; assay: Mean potassium excretion in rats when compound administered at 160 mg/kg po and vehicle dosed at 631.76 umol/kg; type: ADME, organism-based; set-up: dose 160 mg/kg, route oral; conditions: in vivo; summary of the method: as §4
[10] = test system: Rattus norvegicus; assay: Mean potassium excretion in rats when compound administered at 80 mg/kg po and vehicle dosed at 315.88 umol/kg; type: ADME, organism-based; set-up: dose 80 mg/kg, route oral; conditions: in vivo; summary of the method: as §2
[11] = test system: Rattus norvegicus; assay: Mean Chlorine excretion in rats when compound administered at 10 mg/kg po and vehicle dosed at 39.48 umol/kg; type: ADME, organism-based; set-up: dose 10 mg/kg, route oral; conditions: in vivo; summary of the method: as §4
[12] = test system: Rattus norvegicus; assay: Mean sodium excretion in rats when compound administered at 2.5 mg/kg po and vehicle dosed at 9.87 umol/kg; type: ADME, organism-based; set-up: dose 2.5 mg/kg, route oral; conditions: in vivo; summary of the method: as §2
[13] = test system: Rattus norvegicus; assay: Mean urinary output in rats when compound administered at 0 mg/kg po and vehicle dosed at 0 umol/kg; type: ADME, organism-based, Urine; set-up: dose 0 mg/kg, route oral; conditions: in vivo
Summary of the method: (§5)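 Water-loaded male Sprague-Dawley rats (HC/CFY, 175-200 g) fasted and without water for 18 h. Oral gavage of 2.5-160 mg/kg in 1% CMC with 0.1% Tween 80, then distilled water 2.5 mL/100 g po. Urine collected 6 h in metabolic cages, mean output in mL/6 h/kg bw. Unpaired Student t-test against vehicle; dose-response by linear regression.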

[14] = test system: Rattus norvegicus; assay: Mean urinary output in rats when compound administered at 20 mg/kg po and vehicle dosed at 78.97 umol/kg; type: ADME, organism-based, Urine; set-up: dose 20 mg/kg, route oral; conditions: in vivo; summary of the method: as §5
[15] = test system: Rattus norvegicus; assay: Volume of urine 4 hr after the compound was administered 125 mg/kg po in rat; type: ADME, organism-based; set-up: dose 125 mg/kg, route oral; conditions: in vivo; summary of the method: as §3
[16] = test system: Rattus norvegicus; assay: Mean Chlorine excretion in rats when compound administered at 80 mg/kg po and vehicle dosed at 315.88 umol/kg; type: ADME, organism-based; set-up: dose 80 mg/kg, route oral; conditions: in vivo; summary of the method: as §4
[17] = test system: Rattus norvegicus; assay: Mean potassium excretion in rats when compound administered at 2.5 mg/kg po and vehicle dosed at 9.87 umol/kg; type: ADME, organism-based; set-up: dose 2.5 mg/kg, route oral; conditions: in vivo; summary of the method: as §4
[18] = test system: Rattus norvegicus; assay: Mean urinary output in rats when compound administered at 5 mg/kg po and vehicle dosed at 19.74 umol/kg; type: ADME, organism-based, Urine; set-up: dose 5 mg/kg, route oral; conditions: in vivo; summary of the method: as §5
[19] = test system: Rattus norvegicus; assay: Mean Chlorine excretion in rats when compound administered at 20 mg/kg po and vehicle dosed at 78.97 umol/kg; type: ADME, organism-based; set-up: dose 20 mg/kg, route oral; conditions: in vivo; summary of the method: as §4
[20] = test system: Rattus norvegicus; assay: Mean urinary output in rats when compound administered at 10 mg/kg po and vehicle dosed at 39.48 umol/kg; type: ADME, organism-based, Urine; set-up: dose 10 mg/kg, route oral; conditions: in vivo; summary of the method: as §5
[21] = test system: Rattus norvegicus; assay: Mean Chlorine excretion in rats when compound administered at 2.5 mg/kg po and vehicle dosed at 9.87 umol/kg; type: ADME, organism-based; set-up: dose 2.5 mg/kg, route oral; conditions: in vivo; summary of the method: as §4
[22] = test system: Rattus norvegicus; assay: Mean sodium excretion in rats when compound administered at 20 mg/kg po and vehicle dosed at 78.97 umol/kg; type: ADME, organism-based; set-up: dose 20 mg/kg, route oral; conditions: in vivo; summary of the method: as §2
[23] = test system: Rattus norvegicus; assay: Mean sodium excretion in rats when compound administered at 40 mg/kg po and vehicle dosed at 157.94 umol/kg; type: ADME, organism-based; set-up: dose 40 mg/kg, route oral; conditions: in vivo; summary of the method: as §2

SMILES: Nc1nc(N)c2nc(-c3ccccc3)c(N)nc2n1
- ED2 [1]: 3.8 mg/kg
- Na [2]: 3.32 m equiv 6hr-1 kg-1 (body weight)-1
- Urine volume [3]: 3.2 mL
- Cl- [4]: 3.05 m equiv 6hr-1 kg-1 (body weight)-1
- ED50 [5]: 34.5 mg/kg
- K [6]: 0.16 m equiv 6hr-1 kg-1 (body weight)-1
- Cl- [7]: 1.55 m equiv 6hr-1 kg-1 (body weight)-1
- Na [8]: 0.58 m equiv 6hr-1 kg-1 (body weight)-1
- K [9]: 0.21 m equiv 6hr-1 kg-1 (body weight)-1
- K [10]: 0.14 m equiv 6hr-1 kg-1 (body weight)-1
- Cl- [11]: 1.89 m equiv 6hr-1 kg-1 (body weight)-1
- Na [12]: 1.69 m equiv 6hr-1 kg-1 (body weight)-1
- V [13]: 24.94 ml 6hr-1 (kg of body weight)-1
- V [14]: 32.87 ml 6hr-1 (kg of body weight)-1
- Urine volume [15]: 1.78 mL
- Cl- [16]: 2.8 m equiv 6hr-1 kg-1 (body weight)-1
- K [17]: 0.32 m equiv 6hr-1 kg-1 (body weight)-1
- V [18]: 30.19 ml 6hr-1 (kg of body weight)-1
- Cl- [19]: 1.83 m equiv 6hr-1 kg-1 (body weight)-1
- V [20]: 31.13 ml 6hr-1 (kg of body weight)-1
- Cl- [21]: 1.34 m equiv 6hr-1 kg-1 (body weight)-1
- Na [22]: 2.42 m equiv 6hr-1 kg-1 (body weight)-1
- Na [23]: 2.88 m equiv 6hr-1 kg-1 (body weight)-1
